Tests used:
PTEN-deficient tumor = details: buparlisib plus cisplatin; cited from earlier work
[1] = system: patients with advanced solid tumors; experiment: Phase Ib 3 + 3 dose escalation: DLT, MTD and recommended phase II dose; format: in vivo, human
[2] = system: patients with advanced solid tumors; details: cited from earlier work
[3] = system: class IA PI3K paralogues (p110α, β, and δ); details: cited from earlier work
[4] = Plasma pharmacokinetics of buparlisib, non-compartmental analysis; format: in vivo, human; details: oral; for AUC(0-t) / Cmax / Tmax: human, plasma; for AUC(0-t): AUC0–8 h
How it was run: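 Patients on either platinum/taxane schedule received the oral PI3K-inhibitor test compound at 50 to 100 mg/day. Plasma was sampled on cycle 1/day 1 at 0, 15, 30 and 60 min and at 2, 3, 4.5, 6 and 8 h, plus day 8 pre-dose (taken as 168 h). Non-compartmental analysis: Cmax and Tmax observed; AUClast by linear trapezoidal rule; terminal rate constant by regression of the log-linear terminal phase.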

[5] = 50 mg, Group 1, 50 mg, n = 6, cycle 1/day 1, mean
[6] = 50 mg, Group 2, 50 mg, n = 4, cycle 1/day 1, mean
[7] = 80 mg, Group 1, 80 mg, n = 3, cycle 1/day 1, mean
[8] = 80 mg, Group 2, 80 mg, n = 6, cycle 1/day 1, mean
[9] = 100 mg, Group 1, 100 mg, n = 7, cycle 1/day 1, mean
[10] = 100 mg, Group 2, 100 mg, n = 4, cycle 1/day 1, mean

SMILES: Nc1cc(C(F)(F)F)c(-c2cc(N3CCOCC3)nc(N3CCOCC3)n2)cn1 [buparlisib]
- effect of combination in PTEN-deficient xenograft (PTEN-deficient tumor): synthetic lethality was achieved
- DLTs ([1]; Group 1, DL2 buparlisib 80 mg/day, three patients): no DLTs
- DLTs ([1]; Group 1, DL3 buparlisib 100 mg/day, six evaluable subjects): no DLTs
- DLT description ([1]; Group 1, dose level 1, 50 mg/day, NSCLC, 50 F): Grade 3 alkaline phosphatase elevation
- MTD for buparlisib ([1]; Group 1: carboplatin AUC 5 + paclitaxel 175 mg/m^2 day 1, 21-day cycle, pegfilgrastim): 100 mg/day
- phase II recommended dose of buparlisib ([1]; Group 1 regimen): 100 mg/day
- DLTs ([1]; Group 2, DL1 buparlisib 50 mg/day, three patients): no DLTs
- DLTs ([1]; Group 2, DL2 buparlisib 80 mg/day, first three patients): no DLTs
- subjects who completed cycle 1 without DLT ([1]; Group 2, DL2 buparlisib 80 mg/day, six enrolled): five of six
- DLT description ([1]; Group 2, dose level 3, 100 mg/day, NPC, 50 M): Grade 3 uncomplicated neutropenia >7 days
- DLT description ([1]; Group 2, dose level 3, 100 mg/day, thyroid cancer, 61 F): Grade 3 uncomplicated neutropenia with grade 2 thrombocytopenia >7 days
- MTD for buparlisib ([1]; Group 2: carboplatin AUC 5 day 1 + paclitaxel 80 mg/m^2 days 1, 8, 15, 28-day cycle, no growth factor): 80 mg/day
- phase II recommended dose of buparlisib ([1]; Group 2 regimen): 80 mg/day
- maximum tolerated dose (MTD) of buparlisib monotherapy [2]: 100 mg/day
- most common adverse events ([2]; monotherapy, 83 patients, dose escalation and expansion): decreased appetite, diarrhea, nausea, hyperglycemia, and rash
- patients with radiographic responses ([2]; monotherapy, among 83 patients, one confirmed, three unconfirmed): Four
- inhibition of class IA PI3K paralogues [3]: potently inhibits
- AUC(0-t) [4, 5]: 1220 ng·h/mL
- AUC(0-t) [4, 6]: 1520 ng·h/mL
- Cmax [4, 5]: 285 ng/mL
- Cmax [4, 6]: 399 ng/mL
- Tmax [4, 5]: 4.83 h
- Tmax [4, 6]: 2.13 h
- AUC(0-t) [4, 7]: 2550 ng·h/mL
- AUC(0-t) [4, 8]: 1970 ng·h/mL
- Cmax [4, 8]: 555 ng/mL
- Tmax [4, 7]: 3.67 h
- Tmax [4, 8]: 2.08 h
- AUC(0-t) [4, 9]: 3460 ng·h/mL
- AUC(0-t) [4, 10]: 3410 ng·h/mL
- Cmax [4, 9]: 933 ng/mL
- Cmax [4, 10]: 960 ng/mL
- Tmax [4, 9]: 1.71 h
- Tmax [4, 10]: 2.38 h
- plasma exposure to buparlisib versus dose ([4]; 50 to 100 mg, with carboplatin + paclitaxel, Groups 1 and 2): dose-related increases in plasma exposure

From article PMC6698915 (Cancer chemotherapy and pharmacology, 2015)
